The record followed here is ChEMBL document CHEMBL4325822, “Discovery of a tetrazolyl β-carboline with in vitro and in vivo osteoprotective activity under estrogen-deficient conditions” (Medchemcomm, 2018).

The structures appear in SMILES notation.

The test system of data set [1] is Rattus norvegicus. Put plainly: Antiosteoporotic activity in Sprague-Dawley rat model of OVX-induced bone loss assessed as bone formation rate at 5 mg/kg, po via gavage for 12 weeks by microcomputed tomographic analysis (reference value: 0.171 +/- 0.005 um3/um2/day). Format: functional. The essentials:
(§1)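 Female Sprague-Dawley rats, 10-12 weeks old, ten per group, were ovariectomized and left 12 weeks for osteopenia. They were then dosed once daily by oral gavage for 12 weeks in 1% gum acacia vehicle. The estradiol arm received 100 µg·kg⁻¹ subcutaneously five days a week. Tetracycline and calcein were given intraperitoneally at 20 mg·kg⁻¹ each. Femur cross-sections (50 µm) were imaged by fluorescence microscopy for MAR and BFR.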

The subject of data set [2] is Rattus norvegicus. As to the kind of experiment: Antiosteoporotic activity in Sprague-Dawley rat model of OVX-induced bone loss assessed as bone formation rate at 1 mg/kg, po via gavage for 12 weeks by microcomputed tomographic analysis (reference value: 0.171 +/- 0.005 um3/um2/day). Format: functional. The essentials:
as §1

Data set [3] deals with Rattus norvegicus. Put plainly: Antiosteoporotic activity in Sprague-Dawley rat model of OVX-induced bone loss assessed as protection against microarchitectural deterioration by measuring trabecular number at 1 mg/kg, po via gavage for 12 weeks by microcomputed tomographic analysis (reference value: 0.56 +/- 0.06 /millimeter). Format: functional. The essentials: (§2)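 Adult female Sprague-Dawley rats were ovariectomized and left 12 weeks to become osteopenic. They then received 12 weeks of once-daily oral gavage (1% gum acacia vehicle) or subcutaneous estradiol, five days a week. Femurs were collected at sacrifice and scanned by micro-CT for BMD and trabecular microarchitecture. Ten rats per group; mean ± SEM.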

For data set [4], the system named is Rattus norvegicus. Put plainly: Antiosteoporotic activity in Sprague-Dawley rat model of OVX-induced bone loss assessed as protection against microarchitectural deterioration by measuring trabecular separation at 5 mg/kg, po via gavage for 12 weeks by microcomputed tomographic analysis (reference value: 1.31 +/- 0.06 millimeter). In kind it is functional. The essentials:
as §2

Data set [5] deals with Rattus norvegicus. As to the kind of experiment: Antiosteoporotic activity in Sprague-Dawley rat model of OVX-induced bone loss assessed as increase in femoral bone strength by measuring energy at 1 mg/kg, po via gavage for 12 weeks by 3 point bending test (reference value: 46.27 +/- 4.36 mJ). In kind it is functional.
Data set [6] concerns Rattus norvegicus. Put plainly: Antiosteoporotic activity in Sprague-Dawley rat model of OVX-induced bone loss assessed as increase in mineralization at 1 to 5 mg/kg, po via gavage for 12 weeks measured 18 days post last dose by alizarin red-S staining based assay relative to control. In kind it is functional. The essentials:
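After 12 weeks of in vivo treatment of ovariectomized rats, femoral bone marrow was flushed. It was cultured 18 days in differentiation medium (10 nM dexamethasone, 10 mM β-glycerophosphate, 50 µg·mL⁻¹ ascorbic acid). Mineralized nodules were stained with alizarin red-S, and the stain was extracted for quantitation.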

The nature of data set [7]: Antioxidant activity assessed as SNP-induced nitric oxide free radical scavenging activity at 250 ug/ml after 150 mins by Griess reagent based method relative to control. Format: functional. The essentials:
(§3)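 Serial dilutions (1000 to 1.95 µg·ml⁻¹) were mixed with sodium nitroprusside (10 mM) and incubated 150 min. An equal volume of Griess reagent was added, and absorbance was read at 546 nm. Percentage scavenging was calculated relative to the control without compound.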

Data set [8] in a line: Antioxidant activity assessed as SNP-induced nitric oxide free radical scavenging activity at lower concentration after 150 mins by Griess reagent based method relative to control. Format: functional. The method, boiled down:
as §3

The nature of data set [9]: Induction of osteoblast differentiation in Sprague-Dawley rat calvarial osteoblasts assessed as alkaline phosphatase activity at 100 pM after 48 hrs using PNPP as substrate by spectrophotometric method relative to control. Format: functional. The method, boiled down: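 Calvarial osteoblasts at 2 × 10³ cells/well. Treated 48 h with varied concentrations in differentiation medium (5% charcoal-treated FBS, 10 mM β-glycerophosphate, 50 µg·mL⁻¹ ascorbic acid). Total ALP read with PNPP substrate at 405 nm. Cell-free wells check for compound interference with substrate or absorbance.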

A short description of data set [10]: Antioxidant activity assessed as SNP-induced nitric oxide free radical scavenging activity at 1000 ug/ml after 150 mins by Griess reagent based method relative to control. Format: functional. The method, boiled down:
as §3

Data set [11] is described as follows: Hepatotoxicity in Sprague-Dawley rat model of OVX-induced bone loss assessed as morphological changes in liver at 1 to 5 mg/kg, po via gavage for 12 weeks by hematoxylin and eosin staining based assay. In kind it is toxicity, organism-based. The note with it: in vivo, 2016 h. The essentials: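 Liver samples from ovariectomized rats after 12 weeks of treatment were dehydrated in isopropanol, cleared in xylene and paraffin-embedded. Transverse 5 µm sections were stained with hematoxylin and eosin and imaged.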

The nature of data set [12]: Increase in OCN mRNA expression in Sprague-Dawley rat calvarial osteoblasts at 100 pM by RT-PCR method relative to control. In kind it is functional, Calvarial osteoblast. The essentials: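 Primary calvarial osteoblasts were lysed in TRIzol after treatment, and total RNA was extracted. Transcripts were quantified by real-time PCR using the comparative CT (ΔΔCT) method.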

A short description of data set [13]: Toxicity in Sprague-Dawley rat model of OVX-induced bone loss assessed as uterine weight at 5 mg/kg, po via gavage for 12 weeks (reference value: 0.12 +/- 0.02 g). In kind it is organism-based. The note with it: in vivo, 2016 h.
Data set [14] can be described thus: Antioxidant activity assessed as DPPH radical scavenging activity at 500 ug/ml after 30 mins by spectrophotometric method relative to control. Format: functional. The method, boiled down:
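The compound was serially diluted from 1000 to 1.95 µg·ml⁻¹ and mixed 1:1 with DPPH in methanol. After 30 min at room temperature, absorbance was read at 517 nm. Scavenging (%) = [(Abc − Abs)/Abc] × 100, where Abc is DPPH without compound.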
Background: The DPPH test is a chemical assay of radical scavenging.

As usually defined, the Emax is the greatest response seen or fitted, relative to the assay's reference. For the compound `CCOC(=O)c1cc2c([nH]c3ccccc32)c(C(c2nnnn2C(C)(C)C)N2CCN(C)CC2)n1` (centres undefined), the Activity in the data set on Rattus norvegicus [1] is 0.98 um3/um2/day; with Rattus norvegicus [2], 1.032 um3/um2/day; in the data set with Rattus norvegicus [3], 1.34 /millimeter; with Rattus norvegicus [4] it was 0.87 mm; in the data set on Rattus norvegicus [5], 70.55 mJ; in data set [7] it was 30.7%. Further, the Activity was 4.07% in data set [8]; 19.3% in [10]; “Non-Toxic” in data set [11]; 0.12 g in data set [13]; 43.5% in [14]. The “fold change (FC)” value in the data set with Rattus norvegicus [6] is 1.4 - 1.5; in data set [12], 1.8 - 4.6. Moreover, the Emax at 0.0001 µM in data set [9] was 89%.
